Series [1] has as its system heat-evoked pain. In kind it is in vivo, healthy men. The procedure, abridged:
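In part 1 (single oral tablets, 1–225 mg, or placebo), heat pain detection and tolerance were measured with a 9 × 9 mm Peltier thermode on the volar forearm, to a 52 °C cutoff. Cold and von Frey mechanical pain thresholds were added in part 1b, with ratings on a 0–11 scale. Testing ran predose, 4 and 8 h, days 2, 4 and 6, and follow-up.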

For series [2], the system named is carrageenan-evoked thermal hyperalgesia. Conditions: cited from earlier work.
The test system of series [3] is capsaicin-induced flare. Briefly: Block of topical capsaicin-induced flare in rats. Format: in vivo, Sprague Dawley rats.
For series [4] the following is noted: cited from earlier work.

Take `CC(C)(O)c1ccccc1-c1ccc2[nH]c(/C=C/c3ccc(C(F)(F)F)cc3)nc2c1` [JNJ-39439335, trans-2-(2-{2-[2-(4-Trifluoromethyl-phenyl)-vinyl]-1H-benzimidazol-5-yl}-phenyl)-propan-2-ol]: the “Heat pain detection threshold, heat pain tolerance, and heat pain latency” value in series [1] (effect of treatment) was “clear, consistent dose-related increases”. Also, in series [1] (healthy human participants (discussion)), the “Mechanical pain detection threshold” value is listed as “no effect”. Also, in series [1] (part 1), the “Dose levels at which mean HPT increased from predose to postdose” value was not below 2 mg and the “Doses at which most participants reached the HPD cutoff temperature (52°C)” value is not below 30 mg. Further, the “Cold pain detection threshold” value in series [1] (part 1b, 15- to 225-mg dose range) is “No clear separation from placebo and no clear dose-related effect”. Besides, the “Mean heat pain latency” value in series [1] (part 1b, all dose levels tested (15 to 225 mg), predose to postdose) is “Increases in mean heat pain latency values”. The “Near maximally effective plasma concentration at the ED80” value in series [2] (rat carrageenan model of inflammatory pain) was 0.009 µg/mL. Moreover, the Carrageenan-evoked thermal hyperalgesia result in series [2] (rat) was “significantly attenuated”. Further, in series [3] (pretreatment 0.3–30 mg/kg, p.o.), the Capsaicin-induced flare entry was “blocked the capsaicin-induced flare in a dose-dependent fashion”. In series [3] (rat, data not shown), the “Estimated plasma exposure associated with ED50” value was 0.0676 ± 0.0449 µg/mL. For the same molecule, the “Flare response induced by 1000 μg topical capsaicin” value in series [3] (rat, single oral dose of 10 mg/kg) is “completely blocked”. Besides, the “Safety margins in 4-week toxicology studies” value in series [4] (rat and dog) is given as “acceptable safety margins”. Further, the “AUC24h at the no-observed-adverse-effect level dose” value in series [4] (rat, most sensitive animal species) was 10,700 ng·h·mL^−1.

(Values after article PMC5741288 (Pain Reports, 2016).)
